Screens from PubChem.
A selection: hits, their analogues and other compounds. The true share with any hit is near 4.7%.
AHR activator = AHR activators, primary screen, cell-based, luminescence, luciferase reporter, human; AHR-responsive luciferase reporter cells; activation, % at 5 µM; actives 2.5% (n = 320,000); in the data active = activation above about 47%;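 also: 0% = vehicle wells and 100% = reference agonist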
MC4R barr agon = MC4R agonists recruiting beta-arrestin, primary screen, cell-based, luminescence, agonist arm of biased-ligand search; Melanocortin receptor 4 (Homo sapiens), P32245; U2OS MC4R beta-arrestin complementation; percent of melanotan II response, DMSO zero; activation, % at 8.9 µM; actives 0.98% (n = 360,000); AID 540308, 2011;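 active = activation above a per-plate cutoff, the mean activation of sample wells on that plate plus 3 SD, cut at about 8% in these data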
FXN GAA850 act = FXN promoter activators, primary screen, cell-based, luciferase luminescence, HEK293 lucGAA850 | activation, % at 6 µM | AID 540364, 2011 | HEK293 lucGAA850 FXN promoter luciferase reporter, 24 h; percent of 10 µM SAHA response | actives 0.56% (n = 360,000);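 active = activation above the average of all compounds screened plus 3 SD, cutoff fixed separately per campaign, cut at about 7.5% in these data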;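 also: 0% = DMSO wells and 100% = 10 µM SAHA wells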
m5-HT2A agonist = mouse Htr2a agonists via beta-arrestin recruitment, primary screen, cell-based, luminescence; 5-hydroxytryptamine receptor 2A (Mus musculus), P35363; CHO-K1 mHTR2A beta-arrestin complementation; percent of 30 µM serotonin response; activation, % at 7.6 µM; actives 0.66% (n = 360,000);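 active = activation above a run cutoff, the mean activation of all tested compounds plus 3 SD, cut at about 14% in these data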;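 also: 0% = plate median of compound wells and 100% = 30 µM serotonin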
Target sequence (P35363 whole entry, looked up): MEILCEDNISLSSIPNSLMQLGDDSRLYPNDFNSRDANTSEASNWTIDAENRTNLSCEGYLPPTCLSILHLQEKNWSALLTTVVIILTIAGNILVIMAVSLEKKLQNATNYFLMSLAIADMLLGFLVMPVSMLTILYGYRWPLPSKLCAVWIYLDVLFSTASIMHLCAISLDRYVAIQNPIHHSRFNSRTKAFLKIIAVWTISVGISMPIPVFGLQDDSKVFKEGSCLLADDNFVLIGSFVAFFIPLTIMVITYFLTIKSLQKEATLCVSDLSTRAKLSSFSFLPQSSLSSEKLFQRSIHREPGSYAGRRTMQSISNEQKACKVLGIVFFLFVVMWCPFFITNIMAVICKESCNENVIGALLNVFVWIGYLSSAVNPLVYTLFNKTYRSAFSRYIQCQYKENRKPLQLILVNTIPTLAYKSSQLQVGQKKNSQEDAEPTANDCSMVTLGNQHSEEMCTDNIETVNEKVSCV
MC4R antag cAMP = MC4R antagonists of cAMP signaling, primary screen, cell-based, TR-FRET, antagonist arm of biased-ligand search. MC4R-expressing cells, MTII-stimulated cAMP, LANCE TR-FRET. inhibition, % at 6.5 µM. actives 0.48% (n = 360,000);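 active = inhibition above its plate's cutoff, the mean of tested wells on that plate plus 3 SD, cut at about 29% in these data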;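 also: 0% = Melanotan II alone and 100% = Melanotan II plus saturating MCL0020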
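Test system: U2OS cells stably expressing human melanocortin 4 receptor (MC4R); also added: Melanotan II challenge; compound: 6.5 µM single dose; timing: 30-min compound preincubation, 1-h Melanotan II challenge, 1-h detection, room temperature; signal: Eu-cAMP/anti-cAMP TR-FRET, emission 671 nm; repeats: one well per compound, no replicates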
U2OS cAMP counter = nonselective cAMP signaling inhibitors, parental cells, counter-screen for MC4R biased antagonist project, cell-based, TR-FRET, U2OS, forskolin, triplicate; actives 26% (n = 1,600); inhibition, % at 6.5 µM; LANCE TR-FRET; shares compounds with MC4R antag cAMP;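 active = mean inhibition over triplicates above the low-control well mean plus 3 SD, set per campaign, cut at about 13% in these data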;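 also: signal is single emission at 671 nm which falls as cellular cAMP rises; 0% = forskolin-stimulated wells and 100% = buffer without forskolin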
MC4R cAMP antag = MC4R cAMP antagonists, retest, confirmation, cell-based, TR-FRET. shares compounds with MC4R antag cAMP. MC4R-expressing cells, MTII-stimulated cAMP. inhibition, % at 6.5 µM. actives 27% (n = 1,600); in the data active = inhibition above about 29%;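 also: 0% = agonist stimulated wells alone and 100% = agonist stimulated wells plus saturating reference antagonist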
* marks the source's active call; other numbers are inactive results; . = not tested or not shown.

SMILES	AHR activator	MC4R barr agon	FXN GAA850 act	m5-HT2A agonist	MC4R antag cAMP	U2OS cAMP counter	MC4R cAMP antag
CCOc1ccc(S(=O)(=O)NCc2cccs2)cc1C(C)C	.	4	1	0	3	.	.
Cc1cccc(S(=O)(=O)NCCc2cn3ccccc3n2)c1	-1	1	2	2	-1	.	.
COC(=O)C1CCN(C2CN(Cc3ccc(C)cc3)S(=O)(=O)C2)CC1 (stereo not given)	.	.	.	5	.	.	.
CC(C)(C)OC(=O)NCCCCCNC(=O)c1[nH]cnc1C(=O)Nc1cc(Br)ccc1F	.	2	-3	0	33*	4	3
C#CC(=O)N(c1cc(OC)ccc1OC)C(C(=O)NC1CCCC1)c1cccs1 (stereo not given)	-8	16*	-18	-1	33*	-34	22
CCOC(=O)c1ccc(NC(=O)N2CCN(c3cccc(OC)c3)CC2)cc1	5	0	-1	3	29*	-5	-6
Cc1coc2cc3oc(=O)c(CC(=O)N(C)CC(=O)O)c(C)c3cc12	-1	1	1	-4	29*	19*	1
CCC(C)Sc1ccc(-c2nc3ccc(C)cn3c2NCc2ccccc2)cc1OC (stereo not given)	16	-1	-1	-15	35*	18*	44*
O=C(/C=C/c1ccco1)NC(=S)Nc1cc(-c2nc3ccccc3s2)ccc1Cl	30	-1	7	4	34*	4	15
COc1ccc(C(=O)/C=C/C(=O)N(CC(=O)NC2CCCCC2)Cc2cccs2)c(O)c1	1	-6	-3	-10	32*	10	23
O=C(COC(=O)/C=C/c1ccco1)Nc1ncc(Cl)cc1Cl	2	-1	0	2	31*	-4	-18
Cc1cc(C)nc(NC(=NCCc2c[nH]c3ccccc23)NC(=O)Nc2ccc(Cl)c(Cl)c2)n1	6	-1	1	5	25	.	.
COC(=O)CSc1nnc(-c2ccc(S(=O)(=O)N3CCCCC3)cc2)o1	-3	-2	3	-1	33*	13	44*
Cc1ccc(O)c(NC(=O)c2noc3c2CCCCC3)c1	24	-2	4	1	31*	-3	-10
CCc1nc2ccc(C(=O)NCCCN3CCCC3=O)cn2c1N(C)Cc1ccc(OC)cc1	.	0	0	0	-8	.	.
CCCS(=O)(=O)NC(=O)C1(C)CCCN(C(=O)c2ccccc2OC(F)(F)F)C1 (stereo not given)	.	2	2	8	1	.	.
CCOc1ccc(NC(=O)CCN2C(=O)c3cccc([N+](=O)[O-])c3C2=O)cc1	.	1	-1	2	33*	10	18
CC(Sc1nnc(Nc2ccccc2)s1)C(=O)Nc1nc(-c2ccccc2)cs1 (stereo not given)	13	1	-2	2	6	.	.
CCCN(C(=O)COC(=O)c1nc2nc(C)cc(C)n2n1)C1CCS(=O)(=O)C1 (stereo not given)	0	-2	0	6	4	.	.
O=C1NCCOC(=O)[C@@H](Cc2ccc(F)cc2)C/C=C\C[C@@H]1CC(=O)N(CCO)Cc1ccccc1	1	-1	2	5	9	.	.
CCc1ccc2nc(N3C(=O)c4oc5ccccc5c(=O)c4C3c3ccc(OC)c(OC)c3)sc2c1 (stereo not given)	0	.	.	.	.	.	.
Nc1nc(N)c2sc3nc4c(cc3c2n1)CCC4	10	-1	5	2	2	.	.
